Key:
[1] = tested on: scavenger receptors (liver uptake of 125I-pGL3 polyplexes); test: Inhibition of liver uptake of 125I-pGL3 polyplexes by excess PEG-peptide; type: in vivo; conditions: mice, PEG 5 kDa peptides dosed in excess (not shown)
serum DNAse = conditions: cited from earlier work
[2] = tested on: liver hepatocytes (luciferase expression); test: HD-stimulated / direct HD luciferase gene expression in liver; type: in vivo, mice; conditions: for fold increase of expression on substitution for the PEG-peptide five Lys shorter: 80 nmol PEG-peptide, 1 μg pGL3, HD-stimulation at 1 hour
Method in brief: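 Triplicate mice received 1 μg pGL3 polyplex with 10, 40 or 80 nmol PEG-peptide in 100 μL HBM by tail vein. After 1 h circulation, 1.8 mL saline (per 20 g mouse) was given hydrodynamically over 5 s by tail vein. Liver bioluminescence was imaged 24 h later and analysed as log10 values. Controls: naked pGL3 with HD at 5 min, and direct HD of pGL3.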

liver = tested on: liver; design: species or system mice; conditions: mouse, in vivo

PEG5kDa-Cys-Trp-Lys15
inhibition of polyplex uptake into the liver when dosed in excess [1]: failed to inhibit polyplex uptake into the liver

PEG5kDa-Cys-Trp-Lys18
resistance of polyplexes to metabolism by serum DNAse in vitro (serum DNAse): resisted metabolism by serum DNAse in vitro

PEG30kDa-Cys-Trp-Lys20
fold increase of expression on substitution for the PEG-peptide five Lys shorter [2]: 5 fold

PEG30kDa-Cys-Trp-Lys25
fold increase of expression on substitution for the PEG-peptide five Lys shorter [2]: 5 fold
fold increase of expression (over 10 nmol dose) ([2]; 1 μg pGL3 polyplex with 40 nmol PEG-peptide, HD-stimulation at 1 hour): 100 fold
further fold improvement of expression (over 40 nmol dose) ([2]; 1 μg pGL3 polyplex with 80 nmol PEG-peptide, HD-stimulation at 1 hour): 15 fold
maximal percent of polyplex dose taken up by liver (liver): ~30%
percent of polyplex dose taken up by liver (liver): approximately 16%

Reference: paper PMC4837691 (Molecular pharmaceutics, 2015)
